Experimental data as given in article PMC12017310 (Science Advances, 2025).
One block for each molecule: values may come before it. Peptide text beside a SMILES is read from it. * marks the point of attachment. Cbz = O=C(OCc1ccccc1)*

Columns and labels:
CDK12 = CDK12 (Homo sapiens, UniProt Q9NYV4); experiment: Western blot of CDK12 in PCa cell lines; assay type: cell-based; details: 22Rv1, MG132 pre-treatment 2 hours, then BSJ-5-63
Method in brief: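 Equal protein amounts separated by SDS-PAGE and transferred to PVDF. Primary antibodies in 5% BSA/TBST overnight at 4°C; secondary antibody 1 h at room temperature. Blots shown are representative of three independent experiments.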

[1] = In vitro mouse liver microsomal stability assay; assay type: in vitro ADME; details: liver microsomes
Method in brief: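 Mouse liver microsomes (0.5 mg/ml) incubated with 1 μM test compound at 37°C with NADPH cofactor (1 mM).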

PCa cells = experiment: Colony formation assay; assay type: cell-based, human; details: cell viability and colony formation assays
Method in brief: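 Seeding was 30,000 cells/well for 22Rv1 (six-well plates), with overnight attachment before treatment. Colonies grown 14 days at 37°C, 5% CO2, with weekly medium change. Stained with 0.1% crystal violet and quantified by image analysis. Three independent experiments.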

22Rv1 xenografts = experiment: In vivo 22Rv1 xenograft model; parameters: species or system male SCID mice; details: BSJ-5-63 25 mg/kg ip; olaparib 50 mg/kg p.o.
Method in brief: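 22Rv1 cells (5 × 10^6 in 50 μl plus 50 μl Matrigel) injected subcutaneously into the right flank; n = 5/group, randomised at ~150 mm3. Volume = length × width² × 0.5. Monotherapy: 50 mg/kg ip daily or 1 day on/2 days off for 12 days; vehicle 5% DMSO/15% Solutol HS-15/80% saline. Sequential arms: test compound 25 mg/kg ip and PARP inhibitor 50 mg/kg p.o. Tumours weighed; H&E and cleaved caspase-3 IHC performed.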

DU145 xenografts = experiment: In vivo DU145 xenograft model; parameters: species or system male SCID mice; details: BSJ-5-63 25 mg/kg ip; olaparib 50 mg/kg p.o.
Method in brief: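 DU145 xenografts were set up subcutaneously with Matrigel in the right flank. At ~150 mm3, mice were randomised into four groups (n = 5): vehicle p.o., PARP inhibitor 50 mg/kg p.o., test compound 25 mg/kg ip, or sequential combination. Dosing volume 0.1 ml/10 g. Body weight recorded daily. Study ended after 3–4 weeks or at 2 cm tumour length.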

BID-PC4 PDX = experiment: In vivo BID-PC4 PDX model; parameters: species or system male SCID mice; details: BSJ-5-63 25 mg/kg ip; olaparib 50 mg/kg p.o.
Method in brief: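 Tumour bits in 50 μl PBS plus 50 μl Matrigel implanted subcutaneously (right flank) into intact male SCID mice. At ~150 mm3, randomised into four groups (n = 5): vehicle (5% DMSO/15% Solutol HS-15/80% saline) p.o., PARP inhibitor 50 mg/kg p.o., test compound 25 mg/kg ip, or sequential combination. Body weight recorded daily. Run for 3 weeks or until 2 cm tumour length; tumours excised and weighed.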

[2] = system: CDK12-KO 22Rv1 xenografts; experiment: In vivo CDK12-KO 22Rv1 xenograft model; parameters: species or system male SCID mice; details: olaparib 50 mg/kg, p.o., daily
Method in brief: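 CDK12-KO (two sgRNAs) and AAVS1-control 22Rv1 cells made by lentiviral spin infection of Cas9-expressing cells (blasticidin 20 μg/ml). Implanted subcutaneously (5 × 10^6 with Matrigel). At ~150 mm3, each line randomised to vehicle p.o. or PARP inhibitor 50 mg/kg p.o. daily for 3 weeks (or until 2 cm tumour length). Tumours excised and weighed.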

Chain of CDK12 (Q9NYV4 whole entry): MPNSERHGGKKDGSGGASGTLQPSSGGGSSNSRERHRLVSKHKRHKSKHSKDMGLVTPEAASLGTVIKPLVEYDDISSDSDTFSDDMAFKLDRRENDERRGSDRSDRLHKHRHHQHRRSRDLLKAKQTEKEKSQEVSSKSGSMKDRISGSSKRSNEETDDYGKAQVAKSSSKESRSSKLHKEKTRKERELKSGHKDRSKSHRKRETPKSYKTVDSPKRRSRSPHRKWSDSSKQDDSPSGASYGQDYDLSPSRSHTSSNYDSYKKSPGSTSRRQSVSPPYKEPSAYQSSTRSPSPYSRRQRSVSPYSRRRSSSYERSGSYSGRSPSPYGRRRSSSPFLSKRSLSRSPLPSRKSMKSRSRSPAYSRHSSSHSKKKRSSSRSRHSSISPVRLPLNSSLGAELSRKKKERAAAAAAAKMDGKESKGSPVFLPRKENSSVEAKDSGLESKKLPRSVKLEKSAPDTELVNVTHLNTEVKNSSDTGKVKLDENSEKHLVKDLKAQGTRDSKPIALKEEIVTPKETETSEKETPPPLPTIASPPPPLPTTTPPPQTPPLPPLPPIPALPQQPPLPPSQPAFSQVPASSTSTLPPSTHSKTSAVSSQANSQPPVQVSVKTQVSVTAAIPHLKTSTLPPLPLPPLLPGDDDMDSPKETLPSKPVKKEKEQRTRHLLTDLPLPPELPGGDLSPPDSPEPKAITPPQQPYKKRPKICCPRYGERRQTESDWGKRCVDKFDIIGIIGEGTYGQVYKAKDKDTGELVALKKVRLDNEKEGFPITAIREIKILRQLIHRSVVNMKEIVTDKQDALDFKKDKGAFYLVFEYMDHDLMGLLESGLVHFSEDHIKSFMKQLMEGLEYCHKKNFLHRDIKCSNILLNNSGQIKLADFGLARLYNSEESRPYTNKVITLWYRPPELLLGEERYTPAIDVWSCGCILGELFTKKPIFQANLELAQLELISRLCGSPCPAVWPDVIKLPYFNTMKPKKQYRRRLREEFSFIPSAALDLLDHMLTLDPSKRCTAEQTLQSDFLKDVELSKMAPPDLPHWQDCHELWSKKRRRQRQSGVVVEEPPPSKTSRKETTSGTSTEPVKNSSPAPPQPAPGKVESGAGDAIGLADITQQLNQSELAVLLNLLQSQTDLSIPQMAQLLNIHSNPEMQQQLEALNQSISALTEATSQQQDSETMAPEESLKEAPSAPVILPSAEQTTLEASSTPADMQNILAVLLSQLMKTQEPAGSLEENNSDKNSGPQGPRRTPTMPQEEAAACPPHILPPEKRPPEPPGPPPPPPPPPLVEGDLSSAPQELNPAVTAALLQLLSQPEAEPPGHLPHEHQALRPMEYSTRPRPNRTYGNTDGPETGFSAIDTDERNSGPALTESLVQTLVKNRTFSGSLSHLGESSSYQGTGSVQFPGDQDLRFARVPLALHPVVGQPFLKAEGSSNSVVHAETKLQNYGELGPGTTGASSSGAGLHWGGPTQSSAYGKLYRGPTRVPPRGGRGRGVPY
Chain of CDK12 (O75909 whole entry partner): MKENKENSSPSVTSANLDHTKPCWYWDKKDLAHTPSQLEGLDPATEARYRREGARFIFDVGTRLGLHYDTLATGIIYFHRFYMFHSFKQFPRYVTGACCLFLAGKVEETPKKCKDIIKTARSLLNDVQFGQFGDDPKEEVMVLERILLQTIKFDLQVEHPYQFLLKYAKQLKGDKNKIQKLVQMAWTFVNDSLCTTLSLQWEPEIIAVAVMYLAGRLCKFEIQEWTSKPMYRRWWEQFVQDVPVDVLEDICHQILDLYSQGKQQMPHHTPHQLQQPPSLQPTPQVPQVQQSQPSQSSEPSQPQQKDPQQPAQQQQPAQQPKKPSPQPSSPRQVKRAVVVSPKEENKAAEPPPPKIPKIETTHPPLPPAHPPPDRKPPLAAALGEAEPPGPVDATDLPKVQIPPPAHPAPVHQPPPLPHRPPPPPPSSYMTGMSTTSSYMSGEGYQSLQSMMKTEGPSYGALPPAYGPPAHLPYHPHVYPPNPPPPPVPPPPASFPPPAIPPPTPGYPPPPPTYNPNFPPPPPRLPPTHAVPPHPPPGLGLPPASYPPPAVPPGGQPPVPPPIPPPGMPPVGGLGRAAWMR

- BSJ-5-63–induced degradation of CDK12/7/9 after pretreatment with the proteasome inhibitor (CDK12): rescued
SMILES: CC(C)C[C@@H](C=O)NC(=O)[C@H](CC(C)C)NC(=O)[C@H](CC(C)C)NC(=O)OCc1ccccc1 [MG132] (Cbz-Leu-Leu-Leu-aldehyde)

- half-life at 1 μM [1]: 10 min
- microsomal CLint at 1 μM [1]: 69 µL/min/mg
SMILES: CCN(CC)CCNC(=O)c1c(C)[nH]c(/C=C2\C(=O)Nc3ccc(F)cc32)c1C [Sunitinib]

SMILES: O=C(c1cc(Cc2n[nH]c(=O)c3ccccc23)ccc1F)N1CCN(C(=O)C2CC2)CC1 [Olaparib]
- sensitivity of CDK12-KO 22Rv1 cells compared with AAVS1 control (PCa cells): significantly enhanced sensitivity
- 22Rv1 tumor growth, monotherapy (22Rv1 xenografts): partial inhibition
- number of apoptotic cells in 22Rv1 tumors, monotherapy (22Rv1 xenografts): notably increased
- DU145 tumor growth, monotherapy (DU145 xenografts): only partial inhibition of tumor growth
- BID-PC4 PDX tumor growth, monotherapy (BID-PC4 PDX): insensitive
- tumor growth of CDK12-KO 22Rv1 xenografts ([2]; 3 weeks): marked sensitivity
- tumor weight of CDK12-KO 22Rv1 xenografts ([2]; day 21): reduction in tumor weight
